Laboratory results published in publication PMC9989852 (Food and chemical toxicology : an international journal …, 2022).
Like-named read-outs stand apart in the source and are kept apart here.

Legend:
B6C3F1 mice [1] = settings: dermal exposure; Supplemental Table 8; ref Weatherly et al., 2021; cited from earlier work
[2] = ref ATSDR, 2021; cited from earlier work
[3] = PFAS concentration in serum; assay type: in vivo, B6C3F1 mice; settings: 0.5%, dermal, 28 days
Summary of the method: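 Serum came by cardiac puncture about 24 h after the final daily ear dose (25 μl/ear, acetone vehicle; female B6C3F1 mice). Samples underwent solid-phase extraction and LC/MS/MS. Short-chain analytes were quantified as linear isomer only; the legacy comparator was quantified as linear plus branched. Data are mean ± SE of 4–5 mice, one-way ANOVA with Dunnett's vs vehicle.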

kidney, spleen = experiment: Kidney and spleen histopathology after 28-day dermal exposure; assay type: in vivo, B6C3F1 mice; settings: 0.5%, 28 days
Summary of the method: (§1)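 Female B6C3F1 mice (5/group) received 25 μl/ear on the dorsal ear surfaces daily, with acetone as vehicle. Tissues were formalin-fixed about 24 h after the last dose: liver remainder, half spleen, right kidney and half ear pinna. Sections were paraffin-embedded, cut at 5 μm and stained with H&E. A veterinary pathologist read them per STP guideline and graded 1 (minimal) to 5 (severe) by extent.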

B6C3F1 mice [4] = experiment: Organ weights and body weight after 28-day dermal exposure; assay type: in vivo; settings: 0.5%, 28 days
liver (caudate) = experiment: Liver gene expression; assay type: in vivo, B6C3F1 mice; settings: 0.5%, dermal, 28 days
Summary of the method: (§2)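 Dosing was daily topical to both dorsal ears (25 μl/ear, acetone vehicle) in female B6C3F1 mice. Liver caudate lobe or half ear pinna was stored in RNAlater and homogenized in RLT buffer. RNA was isolated on RNeasy columns with DNase, and 1–2 μg was reverse-transcribed. TaqMan real-time PCR was read as 2−ΔΔCT vs vehicle, normalized to β-actin. Statistics: ANOVA/Dunnett's, or Kruskal-Wallis/Dunn's for unequal variance.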

spleen = experiment: Spleen phenotyping by flow cytometry after 28-day dermal exposure; assay type: in vivo, B6C3F1 mice; settings: 0.5%, 28 days
Summary of the method: (§3)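 Female B6C3F1 mice (5/group) received 25 μl/ear daily to the dorsal ears in acetone. About 24 h after the last dose, tissues went into RPMI: both auricular dLNs, half spleen and one ear pinna. Single-cell suspensions were acquired on an LSR II, with populations gated per supplemental strategy and FMO gating controls. Results are mean ± SE, n=5, by one-way ANOVA.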

skin [5] = settings: concentrations up to 2%; ref Shane et al., 2020; cited from earlier work
liver = experiment: Liver histopathology after 28-day dermal exposure; assay type: in vivo, B6C3F1 mice; settings: 0.5%, 28 days
Summary of the method: as §1

B6C3F1 mice [6] = experiment: Serum chemistries after 28-day dermal exposure; assay type: in vivo; settings: 28 days
Summary of the method: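 Female B6C3F1 mice received daily dorsal ear application (25 μl/ear, acetone vehicle). About 24 h after the last dose, blood was taken by cardiac puncture. Serum was separated by centrifugation and stored at −20 °C. ALKP, BUN, glucose and cholesterol were read on a Catalyst DX analyzer. Data are mean ± SE of 4–5 mice, ANOVA with Dunnett's; ALKP was also tested by linear regression (p < 0.05).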

ear pinna [7] = experiment: Skin; assay type: in vivo, B6C3F1 mice; settings: 0.5%, dermal, 28 days
Summary of the method: as §3

ear pinna [8] = experiment: Skin; assay type: in vivo, B6C3F1 mice; settings: 0.5%, dermal, 28 days; remark: listed apart in the source
Summary of the method: as §2

skin [9] = experiment: Irritation at the site of dermal application; assay type: in vivo, B6C3F1 mice; settings: 0.5%, 28 days
[10] = PFAS concentration in pooled urine; assay type: in vivo, B6C3F1 mice; settings: B6C3F1, mouse, urine, topical, 0.5 % w/v
Summary of the method: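 Urine was caught in a weigh boat as it was excreted during CO2 euthanasia, about 24 h after the final daily ear dose (25 μl/ear, acetone vehicle; female B6C3F1 mice). The 5 mice per group were pooled, with variable volume. Samples underwent solid-phase extraction and LC/MS/MS, as linear isomer for short-chain analytes and linear plus branched for the comparator. Each group gave a single value without statistics.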

[11] = system: auricular draining lymph nodes (dLNs); experiment: Draining lymph node phenotyping by flow cytometry after 28-day dermal exposure; assay type: in vivo, B6C3F1 mice; settings: 0.5%, 28 days
Summary of the method: as §3

O=C(O)C(F)(F)C(F)(F)C(F)(F)F [PFBA, heptafluorobutyric acid]
serum cholesterol (B6C3F1 mice [1]): elevated cholesterol
serum glucose levels (B6C3F1 mice [1]): increase in glucose levels

O=C(O)C(F)(F)C(F)(F)C(F)(F)C(F)(F)C(F)(F)C(F)(F)C(F)(F)F [PFOA, perfluorooctanoic acid, reference compound]
half-life in humans [2]: 2.1–10.1 years
PFAS serum concentration vs vehicle [3]: significant increase
spleen decreased lymphocyte cellularity, mild (incidence) (kidney, spleen): 2/5
body weight (B6C3F1 mice [4]): significant decrease
kidney weight (% body weight), increase (B6C3F1 mice [4]): 8%
liver weight (% body weight), increase (B6C3F1 mice [4]): 120%
spleen weight (% body weight), decrease (B6C3F1 mice [4]): 41%
thymus weight (% body weight), decrease (B6C3F1 mice [4]): 71%
liver Cd36 gene expression, increase (liver (caudate)): 12.2 fold
liver Ehhadh gene expression, increase (liver (caudate)): 57.7 fold
liver Lpl gene expression, increase (liver (caudate)): 13.1 fold
liver Pparδ gene expression (liver (caudate)): decrease
liver Serpine1 gene expression, increase (liver (caudate)): 10.5 fold
spleen MFI of MHCII on B-cells (spleen): decrease
spleen MFI of MHCII on DCs (spleen): decrease
spleen frequency of CD4^+ T-cells (spleen): increase
spleen frequency of CD8^+ T-cells (spleen): increase
spleen frequency of CD11b + Ly6C + cells (spleen): decrease
spleen frequency of CD11b + Ly6C− cells (spleen): decrease
spleen frequency of CD11b + cells (spleen): decrease
spleen frequency of NK cells (spleen): decrease
spleen frequency of neutrophils (spleen): increase
spleen number of B-cells (spleen): significant decrease
spleen number of CD4^+ T-cells (spleen): significant decrease
spleen number of CD11b + Ly6C + cells (spleen): significant decrease
spleen number of CD11b + Ly6C− cells (spleen): significant decrease
spleen number of CD11b + cells (spleen): significant decrease
spleen number of NK cells (spleen): significant decrease
spleen number of eosinophils (spleen): significant decrease
spleen number of total DCs (spleen): significant decrease
spleen total cell number (spleen): significant decrease
signs of skin irritation (skin [5]): did not show any signs of irritation
liver hepatocellular hypertrophy (diffuse), marked (incidence) (liver): 5/5
serum ALKP, increase (B6C3F1 mice [6]; 0.5%): 112%
serum BUN (B6C3F1 mice [6]; 0.5%): No change
serum cholesterol (B6C3F1 mice [6]; 0.5%): No change
serum glucose, decrease (B6C3F1 mice [6]; 0.5%): 44%
serum alanine aminotransferase (ALT) (B6C3F1 mice [6]; any concentration, data not shown): No change
skin CD11b + F4/80+ DCs, frequency and cell number (ear pinna [7]): significantly decreased
skin CD11b− F4/80 DCs, frequency and cell number (ear pinna [7]): significantly decreased
skin CD11b− F/480+ DCs, frequency and cell number (ear pinna [7]): significantly decreased
skin CD45^+ cells, frequency and cell number (ear pinna [7]): significantly decreased
skin eosinophils, frequency and cell number (ear pinna [7]): significantly decreased
skin total DCs, frequency and cell number (ear pinna [7]): significantly decreased
skin Flg gene expression (ear pinna [8]): increased
skin Pparγ gene expression (ear pinna [8]): significant decrease
skin Pparδ gene expression (ear pinna [8]): slight significant increase
skin Serpine1 gene expression (ear pinna [8]): significant increase
irritation at the site of application (skin [9]): no irritation
concentration at 24 h [10]: 260 µg/mL
dLN B-cells [11]: no B-cell changes
dLN CD4^+ T-cells, cell number and frequency [11]: decreased
dLN MHCII MFI on B-cells [11]: decrease
dLN eosinophil cell number [11]: decrease
total dLN cellularity [11]: neither PFOA (Supplemental Table 3) nor PFBA (Supplemental Table 9) induced changes
